Measured values as given in ChEMBL document CHEMBL4622983, “Structure-Activity Relationship Studies of α-Ketoamides as Inhibitors of the Phospholipase A and Acyltransferase Enzyme Family” (J Med Chem, 2020).
pIC50: −log10 of the molar value. The source made the active and inactive calls. The calls are words filed in the database; no cut-off is given here.

Columns and labels:
[1] = target: T1, Phospholipase A and acyltransferase 2 (Homo sapiens, UniProt Q9NWW9); test: Inhibition of full-length C-terminal FLAG-tagged human PLAAT2 expressed in HEK293T cell lysate preincubated for 30 mins followed by MB064 addition and measured after 20 mins by SDS-PAGE based ABPP analysis; type: cell-free, HEK-293T
T1 sequence (Q9NWW9 whole entry): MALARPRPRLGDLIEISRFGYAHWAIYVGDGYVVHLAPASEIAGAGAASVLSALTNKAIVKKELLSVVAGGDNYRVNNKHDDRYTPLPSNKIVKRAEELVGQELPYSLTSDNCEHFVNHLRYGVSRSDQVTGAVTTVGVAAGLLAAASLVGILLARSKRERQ
Summary of the method: (§1)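 Dose–response competitive ABPP on cytosol only, from HEK293T overexpressing FLAG-tagged PLAAT. Inhibitor 30 min rt, then MB064 20 min rt. PLAAT2 0.25 μg/μL with 250 nM probe; PLAAT3 0.5 μg/μL with 250 nM; PLAAT4 and PLAAT5 1 μg/μL with 500 nM. Fluorescence normalized to Coomassie. IC50 from curves, reported as pIC50 ± SEM, n = 3.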

[2] = target: T2, Phospholipase A and acyltransferase 5 (Homo sapiens, UniProt Q96KN8); test: Inhibition of full-length C-terminal FLAG-tagged human PLAAT5 expressed in HEK293T cell lysate preincubated for 30 mins followed by MB064 addition and measured after 20 mins by SDS-PAGE based ABPP analysis; type: cell-free, HEK-293T; summary of the method: as §1
T2 sequence (Q96KN8 whole entry): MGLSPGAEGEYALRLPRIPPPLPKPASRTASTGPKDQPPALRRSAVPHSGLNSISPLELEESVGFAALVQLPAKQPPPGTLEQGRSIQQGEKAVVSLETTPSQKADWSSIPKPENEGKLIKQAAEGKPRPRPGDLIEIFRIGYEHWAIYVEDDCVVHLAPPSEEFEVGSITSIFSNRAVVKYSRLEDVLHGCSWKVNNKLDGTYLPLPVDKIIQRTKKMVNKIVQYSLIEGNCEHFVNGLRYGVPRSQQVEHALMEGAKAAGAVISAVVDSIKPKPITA

[3] = target: Cannabinoid receptor 1 (Homo sapiens) (UniProt P21554); test: Displacement of [3H]CP55940 from human CB1 receptor expressed in CHOK1 cell membranes at 10 uM by liquid scintillation spectrometry analysis; settings: CHO-K1
Summary of the method: (§2)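 [3H]CP55940 displacement at human CB1 or CB2 receptors, single test concentration 10 μM. Result expressed as % radioligand displacement ± SD (N = 2, n = 2).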

[4] = target: Cannabinoid receptor 2 (Homo sapiens) (UniProt P34972); test: Displacement of [3H]CP55940 from human CB2 receptor expressed in CHOK1 cell membranes at 10 uM by liquid scintillation spectrometry analysis; settings: CHO-K1; summary of the method: as §2
[5] = target: N-acyl-phosphatidylethanolamine-hydrolyzing phospholipase D (Homo sapiens) (UniProt Q6IQ20); test: Inhibition of full length human NAPE-PLD expressed in HEK293T cells assessed as enzyme remaining activity at 10 uM using PED6 as substrate preincubated for 30 mins followed by substrate addition and measured for 1 hr at 2 mins relative to control; type: cell-based; settings: HEK-293T
[6] = target: Cytosolic phospholipase A2 epsilon (Homo sapiens) (UniProt Q3MJ16); test: Inhibition of full length human PLA2G4E assessed as enzyme remaining activity at 10 uM using FP-TAMRA as substrate preincubated for 30 mins followed by substrate addition and measured after 5 mins by SDS-PAGE based ABPP analysis relative to control
Summary of the method: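 hPLA2G4E-overexpressing membrane lysate (1 μg/μL) preincubated with 10 μM inhibitor for 30 min at rt. FP-TAMRA 50 nM added for 5 min at rt. Resolved on 8% SDS-PAGE, fluorescence normalized to Coomassie. Reported as % remaining activity ± SD, n = 3.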

[7] = target: T3, Phospholipase A and acyltransferase 5 (Homo sapiens) (UniProt Q96KN8); test: Inhibition of full-length C-terminal FLAG-tagged human PLAAT5 expressed in human U2OS cells assessed as reduction in anandamide level at 10 uM incubated for 4 hrs by LC-MS/MS analysis relative to control; type: cell-based
T3 sequence (whole entry): T2 sequence (Q96KN8 whole entry)
Summary of the method: (§3)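 U2OS cells transfected with PLAAT2, PLAAT5 or empty vector (PEI, 1:5 plasmid/PEI). At 24 h, switched to serum-free medium with 10 μM compound (0.1% DMSO) or DMSO for 4 h at 37 °C. Pellets extracted with MTBE against deuterated internal standards. NAEs, 2-AG and free fatty acids quantified by LC–MS/MS, normalized to live cell count. Four biological replicates; one-way ANOVA.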

[8] = target: T4, Phospholipase A and acyltransferase 2 (Homo sapiens) (UniProt Q9NWW9); test: Inhibition of full-length C-terminal FLAG-tagged human PLAAT2 expressed in human U2OS cells assessed as reduction in absolute N-palmitoleoylethanolamine level at 10 uM incubated for 4 hrs by LC-MS/MS analysis; type: cell-based; summary of the method: as §3
T4 sequence (whole entry): T1 sequence (Q9NWW9 whole entry)

[9] = target: T4, Phospholipase A and acyltransferase 2 (Homo sapiens); test: Inhibition of full-length C-terminal FLAG-tagged human PLAAT2 expressed in human U2OS cells assessed as reduction in absolute N-stearoylethanolamine level at 10 uM incubated for 4 hrs by LC-MS/MS analysis; type: cell-based; summary of the method: as §3
[10] = target: T3, Phospholipase A and acyltransferase 5 (Homo sapiens); test: Inhibition of full-length C-terminal FLAG-tagged human PLAAT5 expressed in human U2OS cells assessed as reduction in absolute N-oleoylethanolamine level at 10 uM incubated for 4 hrs by LC-MS/MS analysis; type: cell-based; summary of the method: as §3
[11] = target: T4, Phospholipase A and acyltransferase 2 (Homo sapiens); test: Inhibition of full-length C-terminal FLAG-tagged human PLAAT2 expressed in human U2OS cells assessed as reduction in absolute N-linoleoylethanolamine level at 10 uM incubated for 4 hrs by LC-MS/MS analysis; type: cell-based; summary of the method: as §3
[12] = target: T3, Phospholipase A and acyltransferase 5 (Homo sapiens); test: Inhibition of full-length C-terminal FLAG-tagged human PLAAT5 expressed in human U2OS cells assessed as reduction in absolute N-linoleoylethanolamine level at 10 uM incubated for 4 hrs by LC-MS/MS analysis; type: cell-based; summary of the method: as §3
[13] = test system: U2OS; test: Downregulation of N-palmitoleoylethanolamine level in human U2OS cells at 10 uM after 4 hrs by LC-MS/MS analysis; type: functional, cell-based; summary of the method: as §3
[14] = test system: U2OS; test: Downregulation of N-arachidonoylethanolamine level in human U2OS cells at 10 uM after 4 hrs by LC-MS/MS analysis; type: functional, cell-based; summary of the method: as §3
[15] = test system: U2OS; test: Inhibition of serine hydrolase in human U2OS cell membrane fraction at 10 uM preincubated for 30 mins followed by MB064 addition and measured after 15 mins by SDS-PAGE based competitive ABPP analysis
Summary of the method: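 U2OS cytosol or membrane lysate at 2.5 μg/μL, pretreated with inhibitor or DMSO vehicle for 30 min at rt. Probe then added for 15 min at rt: MB064 at 2 μM or FP-TAMRA at 500 nM. Samples denatured in Laemmli buffer and resolved by SDS-PAGE. In-gel fluorescence scanned at Cy3/Cy5 settings and normalized to Coomassie staining.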

[16] = target: Cytosolic phospholipase A2 (Homo sapiens) (UniProt P47712); test: Inhibition of human PLA2G4A expressed in HEK293T cell lysates at 50 uM preincubated for 30 mins followed by FP-TAMRA addition and measured after 20 mins by SDS-PAGE based competitive ABPP analysis; type: cell-free; settings: HEK-293T
[17] = target: Monoglyceride lipase (Homo sapiens) (UniProt Q99685); test: Inhibition of human MAGL expressed in HEK293 cells assessed as enzyme remaining activity at 10 uM measured by natural substrate-based fluorescence assay relative to control
Chain of Monoglyceride lipase (Homo sapiens) (Q99685 whole entry): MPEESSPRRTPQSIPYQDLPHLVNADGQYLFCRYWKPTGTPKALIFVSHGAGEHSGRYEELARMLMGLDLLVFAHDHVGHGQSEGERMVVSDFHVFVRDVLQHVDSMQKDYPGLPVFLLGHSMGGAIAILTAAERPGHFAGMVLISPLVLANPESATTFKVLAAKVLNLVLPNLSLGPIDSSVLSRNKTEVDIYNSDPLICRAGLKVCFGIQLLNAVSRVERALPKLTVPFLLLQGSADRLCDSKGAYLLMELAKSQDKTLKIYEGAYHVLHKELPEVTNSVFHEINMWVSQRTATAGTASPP

Chain of N-acyl-phosphatidylethanolamine-hydrolyzing phospholipase D (Homo sapiens) (Q6IQ20 whole entry, looked up): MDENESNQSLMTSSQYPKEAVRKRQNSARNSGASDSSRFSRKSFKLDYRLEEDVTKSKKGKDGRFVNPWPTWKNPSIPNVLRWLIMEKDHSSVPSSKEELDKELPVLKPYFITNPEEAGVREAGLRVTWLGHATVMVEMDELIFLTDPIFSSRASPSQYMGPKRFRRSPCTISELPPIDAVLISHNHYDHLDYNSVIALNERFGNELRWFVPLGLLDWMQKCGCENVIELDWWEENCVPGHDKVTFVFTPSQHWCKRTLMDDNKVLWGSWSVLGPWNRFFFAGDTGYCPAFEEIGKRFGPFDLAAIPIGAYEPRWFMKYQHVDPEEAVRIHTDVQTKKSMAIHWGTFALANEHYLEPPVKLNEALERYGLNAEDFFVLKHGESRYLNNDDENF
Chain of Cytosolic phospholipase A2 (Homo sapiens) (P47712 whole entry): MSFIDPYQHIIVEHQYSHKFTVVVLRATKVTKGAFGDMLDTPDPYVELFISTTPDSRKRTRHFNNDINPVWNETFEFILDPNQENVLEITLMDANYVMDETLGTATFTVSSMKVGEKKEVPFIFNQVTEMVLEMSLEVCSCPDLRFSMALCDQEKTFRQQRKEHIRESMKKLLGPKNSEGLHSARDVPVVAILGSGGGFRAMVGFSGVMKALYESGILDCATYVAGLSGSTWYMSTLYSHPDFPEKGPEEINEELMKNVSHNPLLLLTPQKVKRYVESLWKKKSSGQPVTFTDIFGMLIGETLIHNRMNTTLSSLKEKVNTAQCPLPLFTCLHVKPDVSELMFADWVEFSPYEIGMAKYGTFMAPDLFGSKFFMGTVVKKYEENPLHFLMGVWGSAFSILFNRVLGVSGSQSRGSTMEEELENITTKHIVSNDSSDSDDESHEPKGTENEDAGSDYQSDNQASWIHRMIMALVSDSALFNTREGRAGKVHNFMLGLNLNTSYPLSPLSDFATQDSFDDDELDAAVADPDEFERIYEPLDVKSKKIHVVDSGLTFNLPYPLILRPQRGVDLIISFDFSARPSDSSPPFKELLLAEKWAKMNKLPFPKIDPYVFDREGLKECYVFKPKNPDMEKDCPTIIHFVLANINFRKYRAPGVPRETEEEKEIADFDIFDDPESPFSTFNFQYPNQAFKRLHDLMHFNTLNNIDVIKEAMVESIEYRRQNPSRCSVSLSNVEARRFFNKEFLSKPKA
Chain of Cytosolic phospholipase A2 epsilon (Homo sapiens) (Q3MJ16 whole entry): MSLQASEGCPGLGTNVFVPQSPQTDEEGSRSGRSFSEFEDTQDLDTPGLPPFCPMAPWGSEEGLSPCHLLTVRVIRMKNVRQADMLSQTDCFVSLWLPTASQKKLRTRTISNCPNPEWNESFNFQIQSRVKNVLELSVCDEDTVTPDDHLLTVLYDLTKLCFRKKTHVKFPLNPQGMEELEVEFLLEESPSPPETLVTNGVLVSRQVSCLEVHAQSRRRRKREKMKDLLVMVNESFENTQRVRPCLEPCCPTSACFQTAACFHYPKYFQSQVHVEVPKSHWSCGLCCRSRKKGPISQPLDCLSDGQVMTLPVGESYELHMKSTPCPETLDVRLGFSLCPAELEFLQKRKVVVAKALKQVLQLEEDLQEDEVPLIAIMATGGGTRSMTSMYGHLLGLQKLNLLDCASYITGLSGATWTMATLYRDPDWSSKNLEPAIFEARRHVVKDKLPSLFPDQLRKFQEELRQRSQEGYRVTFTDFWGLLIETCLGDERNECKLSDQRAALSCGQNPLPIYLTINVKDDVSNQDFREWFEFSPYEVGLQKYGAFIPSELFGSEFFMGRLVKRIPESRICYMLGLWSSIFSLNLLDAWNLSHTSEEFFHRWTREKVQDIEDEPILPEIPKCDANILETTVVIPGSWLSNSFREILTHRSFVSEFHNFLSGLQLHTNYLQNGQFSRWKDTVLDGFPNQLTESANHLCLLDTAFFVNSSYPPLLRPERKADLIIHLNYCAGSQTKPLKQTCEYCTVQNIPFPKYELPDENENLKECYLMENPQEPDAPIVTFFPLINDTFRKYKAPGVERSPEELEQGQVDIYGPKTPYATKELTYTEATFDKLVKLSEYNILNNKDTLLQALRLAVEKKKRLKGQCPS
Chain of Cannabinoid receptor 2 (Homo sapiens) (P34972 whole entry): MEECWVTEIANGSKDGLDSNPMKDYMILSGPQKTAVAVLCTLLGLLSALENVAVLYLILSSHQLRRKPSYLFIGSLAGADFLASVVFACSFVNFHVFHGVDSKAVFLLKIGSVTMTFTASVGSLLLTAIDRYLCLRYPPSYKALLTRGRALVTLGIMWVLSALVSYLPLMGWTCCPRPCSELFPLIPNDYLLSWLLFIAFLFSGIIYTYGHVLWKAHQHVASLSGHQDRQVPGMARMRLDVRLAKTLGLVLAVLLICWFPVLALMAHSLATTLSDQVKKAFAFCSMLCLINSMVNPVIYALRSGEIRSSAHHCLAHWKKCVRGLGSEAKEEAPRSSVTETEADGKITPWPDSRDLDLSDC
Chain of Cannabinoid receptor 1 (Homo sapiens) (P21554 whole entry): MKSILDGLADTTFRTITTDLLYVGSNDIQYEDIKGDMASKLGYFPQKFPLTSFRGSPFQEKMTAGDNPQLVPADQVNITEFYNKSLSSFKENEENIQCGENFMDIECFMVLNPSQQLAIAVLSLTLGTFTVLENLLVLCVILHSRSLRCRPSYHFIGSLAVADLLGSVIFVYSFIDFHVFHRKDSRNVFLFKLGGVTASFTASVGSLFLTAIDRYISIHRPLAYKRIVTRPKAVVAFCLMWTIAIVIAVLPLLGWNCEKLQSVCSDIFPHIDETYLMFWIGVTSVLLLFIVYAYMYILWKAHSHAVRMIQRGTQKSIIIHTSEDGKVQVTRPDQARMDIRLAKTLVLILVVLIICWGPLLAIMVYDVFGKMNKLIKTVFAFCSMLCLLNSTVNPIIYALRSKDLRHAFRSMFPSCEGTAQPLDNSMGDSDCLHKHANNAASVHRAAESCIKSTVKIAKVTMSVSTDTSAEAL

pIC50 [1]: 7.30
pIC50 [2]: 7.40
Activity [3]: 49%
Activity [4]: 32%
Activity [5]: 92%
Activity [6]: 95%
fold change (FC) [7]: 2
inhibition [8]: Active
inhibition [9]: Active
inhibition [10]: Active
inhibition [11]: Active
inhibition [12]: Active
inhibition [16]: inactive
Activity [17]: 105%
SMILES: O=C(CCCc1ccccc1)C(=O)NCCc1ccc(Oc2ccccc2)cc1
inhibition [13]: inactive
inhibition [14]: inactive
inhibition [15]: inactive
